# KCNQ1 block: inhibitors of human KCNQ1 channel, primary screen, cell-based, thallium flux, high-throughput | CHO-K1 KCNQ1, FluxOR thallium flux fluorescence; active compounds read high | B-score at 10 µM | AID 2642, 2010 | Potassium voltage-gated channel subfamily KQT member 1 (Homo sapiens), P51787 | actives 1.3% (n = 310,000);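 active = compounds whose thallium flux B-score, printed positive for inhibition, exceeds three library SD while starting fluorescence stays within three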;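 also: channel opened by potassium depolarization with thallium stimulus after 20 min compound exposure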
# KCNK9 block: KCNK9 potassium channel inhibitors, primary screen, HEK293 cells, thallium flux; FluxOR thallium flux fluorescence; active compounds read low; B-score at 10 µM; actives 1.2% (n = 310,000); AID 488922, 2010;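 active = ratio B-score over 3 SD below the library mean, with starting fluorescence within 5 SD of its mean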;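 also: negative B-score means less thallium flux so channel inhibition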
# KCNK3 inh: human KCNK3 channel inhibitors, primary screen, CHO cells, FluxOR thallium flux, B-score. FluxOR fluorescence; active compounds read low. actives 0.84% (n = 340,000). Potassium channel subfamily K member 3 (Homo sapiens), O14649. B-score at 10 µM;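 active = B-score under library mean minus 4 SD, starting fluorescence ratio at most library mean plus 5 SD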;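 also: more negative B-score means stronger inhibition of thallium flux through KCNK3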
# Target sequence (O14649 whole entry, looked up): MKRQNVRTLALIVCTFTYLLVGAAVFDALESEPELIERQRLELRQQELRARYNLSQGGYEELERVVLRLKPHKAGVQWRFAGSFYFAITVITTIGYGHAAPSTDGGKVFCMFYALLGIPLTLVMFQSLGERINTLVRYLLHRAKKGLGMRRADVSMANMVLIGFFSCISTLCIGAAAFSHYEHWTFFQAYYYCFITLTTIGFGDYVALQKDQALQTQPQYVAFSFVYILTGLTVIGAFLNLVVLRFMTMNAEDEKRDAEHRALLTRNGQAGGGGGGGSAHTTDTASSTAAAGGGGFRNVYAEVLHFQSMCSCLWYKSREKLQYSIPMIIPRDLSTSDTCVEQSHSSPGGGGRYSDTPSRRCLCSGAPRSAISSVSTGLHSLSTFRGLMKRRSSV
# KCNQ1 pot: potentiators or activators of KCNQ1 channel, primary screen, cell-based, thallium flux, high-throughput | CHO-K1 KCNQ1, thallium flux FluxOR fluorescence; active compounds read high | B-score at 10 µM | actives 0.35% (n = 310,000);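 active = fluorescence ratio B-score, a plate-corrected score, at least three library SD, with initial intensity B-score within 5 SD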
#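 Assay system: CHO-K1 cells stably expressing KCNQ1; Medium: assay buffer with matched DMSO; Also added: K+/Tl+ depolarizing stimulus; Dosing: single dose; Timing: dye 90 min, compound 20 min, room temperature; Measured by: kinetic FluxOR thallium fluorescence, 10-s 1-Hz baseline, 110-s post-stimulus read; Read-out: peak-minus-minimum fluorescence over initial fluorescence, negative-control normalized, B-scored.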
# hERG rescue: hERG rescue from dofetilide block, primary screen, cell-based, CHO-hERG, FluxOR thallium flux, dofetilide IC70 | actives 0.51% (n = 310,000) | activation (rescue from dofetilide block), less the hit threshold, % at 10 µM | AID 1511, 2009 | Voltage-gated inwardly rectifying potassium channel KCNH2 (Homo sapiens), Q12809 | dofetilide IC70 present;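 active = activation above the mean of controls blocked by dofetilide plus 5 SD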;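 also: thallium influx through hERG after potassium depolarization seen as dye fluorescence rise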
# * = called active by the depositor; i = inactive; / = not tested or not shown; ! = not confirmed by another sample. The list is not random: actives were taken first. Their share in the collection is about 3.1%.
SMILES,KCNQ1 block,KCNK9 block,KCNK3 inh,KCNQ1 pot,hERG rescue
CNC(=O)c1nnsc1S(=O)c1ccc(Cl)cc1 (configuration not stated),i,i,i,13*,-21
Cc1ccc(/C=C2\Oc3c(ccc(O)c3CN3CCN(CCO)CC3)C2=O)cc1,11*,i,i,i,-14
CSc1ccc(C(=O)C2CCCN(C(=O)CCCn3cncn3)C2)cc1 (configuration not stated),i,i,i,i,-5
O=C(OCCOc1cccc(Cl)c1)c1ccc(F)c(S(=O)(=O)N2CCOCC2)c1,/,/,i,/,/
O=C(CC(=O)c1ccccc1[N+](=O)[O-])c1ccccc1,i,i,/,i,-3
CCOc1cc(C)cc2oc(=O)cc(-c3ccccc3)c12,i,-7*,i,i,-12
CCC1([N+](=O)[O-])COC(c2ccc(Cl)cc2)OC1 (configuration not stated),/,/,i,/,/
N#C/C(=C\c1ccc(N2CCOCC2)o1)C(=O)Nc1ccc(O)cc1,7*,i,i,i,-25
COc1ccc2c(c1)C(=NO)c1cc(OC)ccc1-2,i,i,i,i,-7
Cc1cc(Br)ccc1NC(=S)Nc1cccc([N+](=O)[O-])c1,10*,i,i,i,-18
Cc1noc(C)c1COc1ccc(C(=O)Nc2cccnc2)cc1,i,i,i,i,-10
N#CC(c1ccc(F)cc1)c1ccc(C(=O)c2ccccc2)cc1 (configuration not stated),i,i,i,i,-11
O=C(Cc1ccsc1)N1CCc2c([nH]c3ccccc23)C1c1ccccn1 (configuration not stated),i,i,i,i,-7
COc1ccc(-c2nn(-c3ccccc3)cc2/C=N/NC(=O)c2ccc3c(c2)OCO3)cc1,i,i,/,i,-28
CCCCCCCCCCCCCCCC(=O)Nc1ccn(C2OC(CO)C(O)C2O)c(=O)n1 (configuration not stated),/,/,i,/,/
Cc1ccc(C(=O)CC(=O)c2ccc(C)cc2O)cc1,i,i,i,i,11*
COc1ccccc1NS(=O)(=O)c1cc(NC(=O)c2ccc3c(c2)OCCO3)ccc1C,i,i,i,i,-9
COc1ccc(C(=O)NC(=O)COC(=O)CCS(=O)(=O)c2ccc(C)cc2)cc1,/,/,i,/,/
O=C(Nc1ccc([N+](=O)[O-])cn1)c1cc(-c2cccc(Cl)c2)nc2ccccc12,i,-7.1*,i,i,-27
O=C(NC(=S)Nc1ccccc1N1CCCC1)c1cccs1,i,i,i,17*,3
CC1C(=O)C(C)C(c2cc(Br)ccc2O)NC1c1cc(Br)ccc1O (configuration not stated),/,/,i,/,/
CCN1CCN(Cc2c(O)ccc3c2O/C(=C\C=C\c2ccccc2OC)C3=O)CC1,6*,i,i,i,-31
O=C(NNC(=S)NCCc1ccccc1)c1ccc(Br)s1,8*,i,i,i,-3
O=C(Cc1c(F)cccc1Cl)Nc1ccccc1C(=O)N1CCCCC1,i,i,i,i,-11
CCOc1ccc(NC(=O)COc2cccc3c2CCN(Cc2cccnc2)C3=O)cc1,i,i,i,i,-7
SMILES,KCNQ1 block,KCNK9 block,KCNK3 inh,KCNQ1 pot,hERG rescue
Cc1cc(C(=O)Nc2cc(C)n(Cc3ccc(Cl)cc3)n2)no1,i,i,i,i,-6
COc1cc(NC(=O)COc2cc(O)c3c(c2)OC(C)(C)CC3=O)cc(OC)c1,i,i,i,i,-5
Cc1ccc(NC(=S)NNC(=O)c2ccccc2O)c(C)c1,10*,i,i,i,-8
CN(CCc1ccccn1)c1ccccc1,/,/,i,/,/
CC(/C=N/n1c(C2CCCCC2)n[nH]c1=S)=C\c1ccccc1,i,i,i,21*,-8
NC(=O)c1cccc(N=Cc2cc(Cl)cc(Cl)c2O)c1,i,i,i,10*,6.5*
COc1cccc(NC(=O)c2cncs2)c1,i,i,i,14*,5.0*
CC(C)Oc1cccc(C(=O)N2CCCC2)c1,i,i,i,i,19*
CCCCN(C(=O)C1CCN(C(=O)c2ccccc2C)CC1)c1c(N)n(CCCC)c(=O)[nH]c1=O,i,i,i,i,-6
CC1=CC(=O)N(c2cccc(C(F)(F)F)c2)C1c1ccc(Cl)cc1 (configuration not stated),i,-7.7*,i,i,-12
O=C(NCc1ccccn1)c1cc(-c2ccc(Cl)cc2)oc1C(F)(F)F,i,-7.4*,i,i,-12
O=C(Cn1c2[n+](c3ccc(C(F)(F)F)cc31)CCCCC2)c1ccc2c(c1)OCCO2,i,i,i,i,-7
COc1ccc(NC(=O)CN(C)C(=O)CCNS(=O)(=O)c2ccc(Br)cc2)cc1,i,i,i,i,-10
O=[N+]([O-])c1cc([N+](=O)[O-])c2cccnc2c1Oc1ccccc1O,8*,i,i,i,-40
C/C(C=O)=C/c1ccccc1,/,/,i,/,/
CCC(C)c1ccccc1NC(=O)c1cc2cccc([N+](=O)[O-])c2[nH]1 (configuration not stated),8*,i,i,i,-11
COc1ccc(/C=N/n2c(C)cc(C)c(C(N)=O)c2=O)cc1,i,i,i,i,6.5*
O=C(CSc1nc2nc(-c3cccs3)cc(C(F)(F)F)c2c(=O)[nH]1)Nc1ccc(F)c(F)c1,7*,i,i,i,-15
O=C(CN1CCCN(S(=O)(=O)c2ccc(F)cc2)CC1)Nc1c(Cl)cccc1Cl,i,i,i,i,-6
CC(=O)/C(=N/Nc1ccccc1[N+](=O)[O-])N1CCCc2ccccc21,7*,-7.1*,i,i,-8
Cn1cccc1C(=O)NC(=O)COC(=O)CCNS(=O)(=O)c1cccc(C(F)(F)F)c1,/,/,i,/,/
Fc1ccc(NC(=S)Nc2ccc(F)c(Cl)c2)cc1Cl,13*,-6.7*,-9.2*,i,-34
C/C(N)=C(/C#N)C(=O)COC(=O)c1cc(-c2cccc3ccccc23)nc2ccccc12,6*,i,i,i,-9
